Converted amounts (≈) assume the structure as drawn.
Assays:
[1] = system: Mycobacterium tuberculosis; assay: Antimycobacterial activity against Mycobacterium tuberculosis H37Rv ATCC 27294 assessed as reduction in bacterial cell growth incubated for 7 days by microplate alamar blue assay; assay type: functional; settings: H37Rv ATCC 27294, 168 h
How it was run: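 MABA: H37Rv or clinical MDR isolates (resistant to INH and RFP, Beijing Chest Hospital patients) grown to late log phase in 7H9 with glycerol, Tween 80 and ADC, washed, filtered and frozen. Two-fold compound dilutions with 2 × 10⁵ CFU per well, 37 °C; Alamar blue plus Tween 80 added on day 7, fluorescence (ex 530/em 590) read after 16–24 h. MIC = lowest concentration giving ≥90% fluorescence reduction versus mean of bacterium-only controls; RIF and INH as positive controls.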

[2] = Cytotoxicity against African green monkey Vero cells assessed as reduction in cell viability; assay type: cell-based; settings: chlorocebus sabaeus
[3] = Acute toxicity in Sprague-Dawley rat assessed as death at 2 g/kg, po measured continuously for first 4 hrs followed by every 1 hr for next 24 hrs and subsequent 8 hrs interval for 7 days; assay type: organism-based; settings: in vivo, 2000 mg/kg
How it was run: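 SD rats, 180–220 g, randomised, ten per group, food withheld overnight. Single oral dose of 2 g/kg suspended in 5% CMC; controls given vehicle only. Watched continuously for 4 h, hourly for the next 24 h, then every 8 h through day 7 for deaths or changes. Read-out is survivors/total at 7 days.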

[4] = MRT in ICR mouse at 25 mg/kg, po measured upto 24 hrs by HPLC analysis; assay type: ADME, organism-based; settings: in vivo
How it was run: (§1)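 Female SPF ICR mice, 18–22 g, fasted overnight, 3 per group; single oral dose 25 mg/kg as suspension in 0.5% CMC. Jugular vein blood drawn at 0.25, 0.5, 1, 2, 4, 6, 8 and 24 h; serum deproteinised with acetonitrile, dried, redissolved and quantified by HPLC. AUC, t1/2, Cmax and Tmax taken directly from concentration–time data.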

[5] = Mutagenicity in Salmonella typhimurium TA102 in presence of S9 fraction by mini-Ames test; assay type: toxicity, subcellular; settings: salmonella enterica subsp. enterica serovar typhimurium
[6] = AUC (0 to infinity) in ICR mouse at 25 mg/kg, po measured upto 24 hrs by HPLC analysis; assay type: ADME, organism-based; parameters: dose 25 mg/kg, time infinity, route oral; settings: in vivo; how it was run: as §1
[7] = system: Mycobacterium tuberculosis; assay: Antituberculosis activity against Mycobacterium tuberculosis H37Rv infected in BALB/C mouse assessed as colony forming unit in lungs at 25 mg/kg, po administered once daily via gavage for 5 days per week for 3 weeks starting from 10 days post-infection (reference value: 6.44 +/- 0.34); assay type: functional
[8] = Mutagenicity in Salmonella typhimurium TA100 in absence of S9 fraction by mini-Ames test; assay type: toxicity; settings: salmonella enterica subsp. enterica serovar typhimurium
[9] = target: T1, CYP1A2 (Homo sapiens, UniProt P05177); assay: Inhibition of CYP1A2 (unknown origin); assay type: ADME
T1 sequence (P05177 whole entry): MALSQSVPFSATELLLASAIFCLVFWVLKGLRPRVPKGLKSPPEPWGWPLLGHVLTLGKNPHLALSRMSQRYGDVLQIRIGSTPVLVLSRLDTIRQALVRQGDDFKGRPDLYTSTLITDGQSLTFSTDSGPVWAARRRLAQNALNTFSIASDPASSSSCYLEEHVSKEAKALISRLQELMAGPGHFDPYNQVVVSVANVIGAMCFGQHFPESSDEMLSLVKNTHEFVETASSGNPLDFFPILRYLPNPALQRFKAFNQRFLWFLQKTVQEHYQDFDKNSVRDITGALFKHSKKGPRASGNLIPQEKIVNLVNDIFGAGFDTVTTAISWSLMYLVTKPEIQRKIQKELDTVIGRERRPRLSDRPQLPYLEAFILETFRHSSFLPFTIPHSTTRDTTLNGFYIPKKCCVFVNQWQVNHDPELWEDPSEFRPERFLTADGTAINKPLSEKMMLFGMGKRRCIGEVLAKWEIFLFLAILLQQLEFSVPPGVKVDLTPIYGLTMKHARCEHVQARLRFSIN

[10] = Half life in ICR mouse at 25 mg/kg, po measured upto 24 hrs by HPLC analysis; assay type: ADME, organism-based; settings: in vivo; how it was run: as §1
[11] = Mutagenicity in Salmonella typhimurium TA102 in absence of S9 fraction by mini-Ames test; assay type: toxicity; settings: salmonella enterica subsp. enterica serovar typhimurium
[12] = Tmax in ICR mouse at 25 mg/kg, po measured upto 24 hrs by HPLC analysis; assay type: ADME, organism-based; settings: in vivo; how it was run: as §1
[13] = Cmax in ICR mouse at 25 mg/kg, po measured upto 24 hrs by HPLC analysis; assay type: ADME, organism-based; parameters: dose 25 mg/kg, route oral; settings: in vivo; how it was run: as §1
[14] = target: CYP2D6 (Homo sapiens, UniProt P10635); assay: Inhibition of CYP2D6 (unknown origin); assay type: ADME
CYP2D6, sequence (P10635 whole entry): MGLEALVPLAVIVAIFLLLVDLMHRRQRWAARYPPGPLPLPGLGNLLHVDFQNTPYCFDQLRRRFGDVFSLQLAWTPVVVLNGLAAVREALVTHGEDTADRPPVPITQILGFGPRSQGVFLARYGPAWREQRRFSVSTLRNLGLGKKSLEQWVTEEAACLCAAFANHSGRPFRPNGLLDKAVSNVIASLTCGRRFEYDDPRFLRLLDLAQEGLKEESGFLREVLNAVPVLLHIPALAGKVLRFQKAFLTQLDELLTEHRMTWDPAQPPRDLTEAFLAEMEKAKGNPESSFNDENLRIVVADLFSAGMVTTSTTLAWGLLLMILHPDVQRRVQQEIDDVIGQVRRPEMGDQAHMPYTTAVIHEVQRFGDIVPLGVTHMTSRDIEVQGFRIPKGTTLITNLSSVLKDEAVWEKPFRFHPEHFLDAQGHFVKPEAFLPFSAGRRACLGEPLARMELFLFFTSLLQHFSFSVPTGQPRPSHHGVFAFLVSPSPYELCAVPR

[15] = target: Voltage-gated inwardly rectifying potassium channel KCNH2 (Homo sapiens, UniProt Q12809); assay: Inhibition of human ERG transfected in HEK293 cells by whole-cell patch clamp method; assay type: cell-based; settings: hek293
Voltage-gated inwardly rectifying potassium channel KCNH2, sequence (Q12809 whole entry): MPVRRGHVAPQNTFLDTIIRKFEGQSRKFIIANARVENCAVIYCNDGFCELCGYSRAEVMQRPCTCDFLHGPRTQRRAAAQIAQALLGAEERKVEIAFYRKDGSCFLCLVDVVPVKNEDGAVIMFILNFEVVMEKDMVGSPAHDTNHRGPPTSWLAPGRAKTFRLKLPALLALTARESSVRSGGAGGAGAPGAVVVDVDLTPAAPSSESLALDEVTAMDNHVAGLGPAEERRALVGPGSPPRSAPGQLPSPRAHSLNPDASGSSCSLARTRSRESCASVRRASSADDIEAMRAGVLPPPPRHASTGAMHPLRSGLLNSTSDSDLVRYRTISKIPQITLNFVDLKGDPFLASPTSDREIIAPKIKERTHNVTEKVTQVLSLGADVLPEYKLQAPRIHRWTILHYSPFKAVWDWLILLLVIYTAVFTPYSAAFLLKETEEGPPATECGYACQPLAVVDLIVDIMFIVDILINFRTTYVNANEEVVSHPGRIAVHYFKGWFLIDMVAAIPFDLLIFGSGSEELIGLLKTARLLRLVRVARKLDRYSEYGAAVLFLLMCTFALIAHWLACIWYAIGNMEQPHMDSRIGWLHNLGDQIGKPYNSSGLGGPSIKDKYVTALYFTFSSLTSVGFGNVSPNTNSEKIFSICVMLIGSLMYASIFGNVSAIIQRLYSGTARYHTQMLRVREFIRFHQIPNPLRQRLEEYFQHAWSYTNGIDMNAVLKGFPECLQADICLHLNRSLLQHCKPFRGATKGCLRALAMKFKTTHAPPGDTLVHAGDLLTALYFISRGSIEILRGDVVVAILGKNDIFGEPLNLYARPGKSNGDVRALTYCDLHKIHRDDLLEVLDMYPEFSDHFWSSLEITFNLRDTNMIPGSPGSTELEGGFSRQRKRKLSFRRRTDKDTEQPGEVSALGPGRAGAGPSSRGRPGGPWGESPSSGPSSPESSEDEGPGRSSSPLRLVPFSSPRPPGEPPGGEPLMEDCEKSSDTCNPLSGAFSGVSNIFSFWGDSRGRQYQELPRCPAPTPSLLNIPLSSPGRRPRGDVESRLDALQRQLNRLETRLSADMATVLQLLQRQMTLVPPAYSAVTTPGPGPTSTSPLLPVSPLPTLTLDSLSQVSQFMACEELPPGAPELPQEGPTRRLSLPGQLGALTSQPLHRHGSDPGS

[16] = target: CYP3A4 (Homo sapiens, UniProt P08684); assay: Inhibition of CYP3A4 (unknown origin); assay type: ADME
CYP3A4, sequence (P08684 whole entry): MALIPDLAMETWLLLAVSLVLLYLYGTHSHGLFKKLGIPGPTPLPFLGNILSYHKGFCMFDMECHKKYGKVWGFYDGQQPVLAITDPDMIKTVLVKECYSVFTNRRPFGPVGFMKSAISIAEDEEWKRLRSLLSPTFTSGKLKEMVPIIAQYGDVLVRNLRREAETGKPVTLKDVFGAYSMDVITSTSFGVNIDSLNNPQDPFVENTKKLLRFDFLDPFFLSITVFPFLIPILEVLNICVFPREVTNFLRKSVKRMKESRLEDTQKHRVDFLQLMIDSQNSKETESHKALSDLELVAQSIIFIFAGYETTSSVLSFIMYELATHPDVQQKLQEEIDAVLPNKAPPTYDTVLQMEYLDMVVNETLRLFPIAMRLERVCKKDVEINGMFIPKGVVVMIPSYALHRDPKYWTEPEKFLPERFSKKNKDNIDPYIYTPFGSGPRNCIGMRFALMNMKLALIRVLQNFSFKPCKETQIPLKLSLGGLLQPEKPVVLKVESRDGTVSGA

[17] = target: CYP2C9 (Homo sapiens, UniProt P11712); assay: Inhibition of CYP2C9 (unknown origin); assay type: ADME
CYP2C9, sequence (P11712 whole entry): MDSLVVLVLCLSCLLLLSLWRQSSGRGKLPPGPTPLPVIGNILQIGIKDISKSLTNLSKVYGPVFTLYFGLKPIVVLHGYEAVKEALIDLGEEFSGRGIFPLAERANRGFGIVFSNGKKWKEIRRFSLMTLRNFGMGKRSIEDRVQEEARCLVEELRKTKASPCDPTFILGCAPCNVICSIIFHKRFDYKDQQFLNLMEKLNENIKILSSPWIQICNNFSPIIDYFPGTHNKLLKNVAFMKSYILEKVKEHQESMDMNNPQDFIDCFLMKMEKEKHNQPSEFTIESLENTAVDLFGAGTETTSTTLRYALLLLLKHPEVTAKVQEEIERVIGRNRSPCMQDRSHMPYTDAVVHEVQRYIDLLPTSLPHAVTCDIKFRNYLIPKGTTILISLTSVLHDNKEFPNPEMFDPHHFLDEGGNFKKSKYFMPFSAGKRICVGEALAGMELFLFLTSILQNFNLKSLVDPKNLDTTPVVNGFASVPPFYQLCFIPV

[18] = system: Mycobacterium tuberculosis; assay: Antimycobacterial activity against Mycobacterium tuberculosis H37Rv assessed as reduction in bacterial cell growth at 32 ug/ml by Low-oxygen recovery assay; assay type: functional
[19] = system: Mycobacterium tuberculosis; assay: Antimycobacterial activity against Mycobacterium tuberculosis H37Rv assessed as reduction in bacterial cell growth by Low-oxygen recovery assay; assay type: functional
[20] = target: Cytochrome P450 2C19 (Homo sapiens, UniProt P33261); assay: Inhibition of CYP2C19 (unknown origin); assay type: ADME
Cytochrome P450 2C19, sequence (P33261 whole entry): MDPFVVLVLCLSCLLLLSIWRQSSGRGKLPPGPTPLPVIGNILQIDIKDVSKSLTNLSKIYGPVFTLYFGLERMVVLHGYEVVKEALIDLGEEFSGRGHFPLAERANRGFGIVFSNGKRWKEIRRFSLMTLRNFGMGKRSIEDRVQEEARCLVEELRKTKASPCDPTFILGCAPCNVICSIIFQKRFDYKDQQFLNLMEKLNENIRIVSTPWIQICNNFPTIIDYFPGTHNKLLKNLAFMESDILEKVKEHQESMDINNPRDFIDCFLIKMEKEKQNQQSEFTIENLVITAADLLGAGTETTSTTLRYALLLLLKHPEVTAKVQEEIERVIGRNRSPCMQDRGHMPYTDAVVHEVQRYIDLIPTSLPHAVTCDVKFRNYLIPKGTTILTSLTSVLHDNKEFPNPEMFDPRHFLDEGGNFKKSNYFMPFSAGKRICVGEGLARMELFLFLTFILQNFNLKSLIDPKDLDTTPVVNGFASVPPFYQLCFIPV

[21] = system: Mycobacterium tuberculosis; assay: Antituberculosis activity against Mycobacterium tuberculosis H37Rv infected in BALB/C mouse assessed as reduction in log10CFU in lungs at 25 mg/kg, po administered once daily for 5 days per week for a total of 3 weeks started on day 10 post-infection; assay type: functional
[22] = Mutagenicity in Salmonella typhimurium TA100 in presence of S9 fraction by mini-Ames test; assay type: toxicity, subcellular; settings: salmonella enterica subsp. enterica serovar typhimurium

Structure (SMILES)	MIC90 [1]	CC50 [2]	also measured
CON=C1CC(CN2CCN(c3nc(=O)c4cc(C(F)(F)F)cc([N+](=O)[O-])c4s3)CC2)C1 (configuration not stated)	0.023 µg/mL (≈ 0.0488 µM)		
CON=C1CCC(CN2CC(C)N(c3nc(=O)c4cc(C(F)(F)F)cc([N+](=O)[O-])c4s3)CC2C)CC1 (configuration not stated)	0.031 µg/mL (≈ 0.0588 µM)		
CCON=C1CCC(CN2C(C)CN(c3nc(=O)c4cc(C(F)(F)F)cc([N+](=O)[O-])c4s3)CC2C)CC1 (configuration not stated)	< 0.016 µg/mL	60.5 µg/mL (≈ 112 µM)	
CCO/N=C(\C)CCN1CCN(c2nc(=O)c3cc(C(F)(F)F)cc([N+](=O)[O-])c3s2)CC1	< 0.016 µg/mL	> 64 µg/mL	
CCON=C1CCC(CN2CCN(c3nc(=O)c4cc(C(F)(F)F)cc([N+](=O)[O-])c4s3)[C@H](C)C2)CC1 (some centres not stated)	< 0.016 µg/mL	> 64 µg/mL	
CCON=C1CC(CN2CCN(c3nc(=O)c4cc(C(F)(F)F)cc([N+](=O)[O-])c4s3)CC2C)C1 (configuration not stated)	0.052 µg/mL (≈ 0.104 µM)		
CCON=C1CC(CN2CCN(c3nc(=O)c4cc(C(F)(F)F)cc([N+](=O)[O-])c4s3)CC2)C1 (configuration not stated)	< 0.016 µg/mL	> 64 µg/mL	
CON=C1CC(CN2C(C)CN(c3nc(=O)c4cc(C(F)(F)F)cc([N+](=O)[O-])c4s3)CC2C)C1 (configuration not stated)	0.066 µg/mL (≈ 0.132 µM)		
CCON=C1CCC(CN2CCN(c3nc(=O)c4cc(C(F)(F)F)cc([N+](=O)[O-])c4s3)CC2C)CC1 (configuration not stated)	< 0.016 µg/mL	> 64 µg/mL	
CON=C1CCC(CN2CCN(c3nc(=O)c4cc(C(F)(F)F)cc([N+](=O)[O-])c4s3)CC2C)CC1 (configuration not stated)	< 0.016 µg/mL	> 64 µg/mL	
CCO/N=C(/C)CCN1CCC2(CCN(c3nc(=O)c4cc(C(F)(F)F)cc([N+](=O)[O-])c4s3)CC2)C1	0.241 µg/mL (≈ 0.457 µM)		
CCON=C1CCC(CN2CCN(c3nc(=O)c4cc(C(F)(F)F)cc([N+](=O)[O-])c4s3)CC2)CC1 (configuration not stated)	< 0.016 µg/mL	> 64 µg/mL	Activity [3]: Non-Toxic; MRT [4]: 2.3 h; Activity [5]: Non-Toxic; AUC(0-inf) [6]: 40600 ng·h/mL; Activity [7]: 2 log10CFU; Activity [8]: Non-Toxic; IC50 [9]: > 10 µM; half-life [10]: 2.29 h; Activity [11]: Non-Toxic; Tmax [12]: 0.25 h; Cmax [13]: 15200 ng/mL; IC50 [14]: > 10 µM; IC50 [15]: 38.9 µM; IC50 [16]: > 10 µM; IC50 [17]: > 10 µM; inhibition at 32 µg/mL [18]: 79%; MIC [19]: > 32 µg/mL; IC50 [20]: > 10 µM; Activity [21]: 4.44 log10CFU; Activity [22]: Non-Toxic
C/C(CCN1CCN(c2nc(=O)c3cc(C(F)(F)F)cc([N+](=O)[O-])c3s2)CC1)=N\OCc1ccccc1	< 0.016 µg/mL	> 64 µg/mL	
CO/N=C(/C)CCN1CCC2(CCN(c3nc(=O)c4cc(C(F)(F)F)cc([N+](=O)[O-])c4s3)CC2)C1	0.469 µg/mL (≈ 0.913 µM)		
CON=C1CCC(CN2C(C)CN(c3nc(=O)c4cc(C(F)(F)F)cc([N+](=O)[O-])c4s3)CC2C)CC1 (configuration not stated)	< 0.016 µg/mL	> 64 µg/mL	
NNC(=O)c1ccncc1 [ISONIAZID]	0.031 µg/mL (≈ 0.226 µM)		Activity [7]: 1.76 log10CFU
CO[C@H]1/C=C/O[C@@]2(C)Oc3c(C)c(O)c4c(O)c(c(/C=N/N5CCN(C)CC5)c(O)c4c3C2=O)NC(=O)/C(C)=C\C=C\[C@H](C)[C@H](O)[C@@H](C)[C@@H](O)[C@@H](C)[C@H](OC(C)=O)[C@@H]1C [RIFAMPIN]	0.078 µg/mL (≈ 0.0948 µM)		

Reference: ChEMBL document CHEMBL4359877, “Identification of benzothiazinones containing an oxime functional moiety as new anti-tuberculosis agents” (Eur J Med Chem, 2019)
